The source of these data is ChEMBL document CHEMBL3272249, “Esters of N-tert-butylarterenol. Long-acting new bronchodilators with reduced cardiac effects” (J Med Chem, 1976).

In data set [1] the test system is Canis familiaris. The experiment in a line: Cardiotoxicity in spontaneously respiring dog assessed as time of increase in heart rate at 10 to 20 mg/kg, iv relative to control. On the set-up: dose 10-20 mg/kg, route intravenous. The format is toxicity, organism-based, Canis lupus familiaris. The settings on record: in vivo. In outline: (§1)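 Anesthetized, spontaneously respiring dogs. Heart rate monitored by lead II EKG; blood pressure from right femoral artery by pressure transducer. Rise in heart rate (beats/min) scored ±=5-15, +=20-40, ++=40-60, +++=>60, n>4/dose; duration of the rise in h. Drug stocks freshly made in distilled water, diluted in physiological saline, kept on ice.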

For data set [2], the system named is Canis familiaris. Put plainly: Bronchodilator activity in dog assessed as time of inhibition of carbachol or histamine-induced bronchoconstriction at 10 to 20 mg/kg, iv relative to control. Format: functional, Canis lupus familiaris. The settings on record: dose mg/kg 10-20. Put shortly: (§2)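 Dog with airway cannulated through a nonbreathing valve. Bronchoconstriction induced by iv carbachol (2–4 µg/kg) or histamine diphosphate (20–50 µg/kg); airway pressure recorded by pressure transducer. Each compound tested against both agonists in different animals, and results were combined and averaged. Bronchodilation = % inhibition of control constriction; degree scored as +, ++, +++ (20-45, 45-70, >70%) from higher dose, ≥3 dogs/dose; duration in h.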

Data set [3] has as its system Canis familiaris. The experiment in a line: Cardiotoxicity in spontaneously respiring dog assessed as degree of increase in heart rate at 10 to 20 mg/kg, iv relative to control. The arrangement: dose 10-20 mg/kg, route intravenous. The format is toxicity, organism-based, Canis lupus familiaris. Particulars: in vivo. Put shortly:
as §1

In data set [4] the test system is Canis familiaris. Put plainly: Bronchodilator activity in dog assessed as degree of inhibition of carbachol or histamine-induced bronchoconstriction at 10 to 20 mg/kg, iv relative to control. The format is functional, Canis lupus familiaris. Particulars: dose mg/kg 10-20. In outline:
as §2

Data set [5] deals with Canis familiaris. The experiment in a line: Cardiotoxicity in spontaneously respiring dog assessed as time of increase in heart rate at 5 to 20 mg/kg, iv relative to control. Format: toxicity, organism-based, Canis lupus familiaris. On the set-up: dose 5-20 mg/kg, route intravenous. Particulars: in vivo. Put shortly: as §1
Data set [6] concerns Canis familiaris. The experiment in a line: Bronchodilator activity in dog assessed as time of inhibition of carbachol or histamine-induced bronchoconstriction at 5 to 20 mg/kg, iv relative to control. Format: functional, Canis lupus familiaris. The settings on record: dose mg/kg 5-20. Put shortly:
as §2

For data set [7], the system named is Canis familiaris. The experiment in a line: Cardiotoxicity in spontaneously respiring dog assessed as degree of increase in heart rate at 5 to 20 mg/kg, iv relative to control. Particulars: in vivo. Format: toxicity, organism-based, Canis lupus familiaris. The arrangement: dose 5-20 mg/kg, route intravenous. In outline: as §1
Data set [8] deals with Canis familiaris. The experiment in a line: Bronchodilator activity in dog assessed as degree of inhibition of carbachol or histamine-induced bronchoconstriction at 5 to 20 mg/kg, iv relative to control. Particulars: dose mg/kg 5-20. Format: functional, Canis lupus familiaris. In outline: as §2
In data set [9] the test system is Canis familiaris. The experiment in a line: Bronchodilator activity in dog assessed as time of inhibition of carbachol or histamine-induced bronchoconstriction at 5 mg/kg, iv relative to control. Format: functional, Canis lupus familiaris. In outline: (§3)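 Anesthetized dogs with an airway cannula and a nonbreathing valve. Bronchoconstriction was induced by iv carbachol (2–4 μg/kg) or histamine diphosphate (20–50 μg/kg) and read as change in airway pressure by transducer. Each compound was tested against both agonists in different dogs, and the results were combined and averaged. Effect is % inhibition of control constriction, with at least three dogs per dose. Drugs were dissolved fresh in distilled water, diluted in saline and kept on ice.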

Data set [10] concerns Canis familiaris. Put plainly: Bronchodilator activity in dog assessed as degree of inhibition of carbachol or histamine-induced bronchoconstriction at 5 mg/kg, iv relative to control. Format: functional. Particulars: Canis lupus familiaris. Put shortly:
(§4)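 Anesthetized dogs, trachea cannulated with a nonbreathing valve. Bronchoconstriction induced by iv carbachol (2–4 μg/kg) or histamine diphosphate (20–50 μg/kg) in separate animals, and airway pressure recorded by transducer. Drug stocks were made fresh in distilled water, diluted in saline and kept on ice. Read-out was percent inhibition of control constriction, averaged over at least three dogs per dose at the higher dose. Carbachol and histamine data were combined.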

Data set [11] has as its system Canis familiaris. Put plainly: Cardiotoxicity in spontaneously respiring dog assessed as time of increase in heart rate at 5 to 10 mg/kg, iv relative to control. The format is toxicity, organism-based, Canis lupus familiaris. On the set-up: dose 5-10 mg/kg, route intravenous. Particulars: in vivo. In outline: (§5)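 Anesthetized, spontaneously respiring dogs. Heart rate was taken from a lead II EKG, and blood pressure from the right femoral artery by transducer. The increase in heart rate (beats/min) was scored on a graded scale with more than 4 dogs per dose, and its duration was recorded. Drugs were dissolved fresh in distilled water, diluted in physiological saline and kept on ice.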

Data set [12] concerns Canis familiaris. The experiment in a line: Bronchodilator activity in dog assessed as time of inhibition of carbachol or histamine-induced bronchoconstriction at 440 to 880 mg/kg, it relative to control. Format: functional, Canis lupus familiaris. Particulars: dose mg/kg 440-880; route endotracheal. Put shortly:
as §3

Data set [13] relates to Canis familiaris. The experiment in a line: Bronchodilator activity in dog assessed as time of inhibition of carbachol or histamine-induced bronchoconstriction at 5 to 10 mg/kg, iv relative to control. The format is functional, Canis lupus familiaris. Particulars: dose mg/kg 5-10. In outline: as §3
Data set [14] relates to Canis familiaris. The experiment in a line: Cardiotoxicity in spontaneously respiring dog assessed as degree of increase in heart rate at 5 to 10 mg/kg, iv relative to control. Particulars: in vivo. On the set-up: dose 5-10 mg/kg, route intravenous. The format is toxicity, organism-based, Canis lupus familiaris. Put shortly:
as §5

For data set [15], the system named is Canis familiaris. Put plainly: Bronchodilator activity in dog assessed as degree of inhibition of carbachol or histamine-induced bronchoconstriction at 440 to 880 mg/kg, it relative to control. Format: functional, Canis lupus familiaris. Particulars: dose mg/kg 440-880; route endotracheal. In outline: as §4
The test system of data set [16] is Canis familiaris. Put plainly: Bronchodilator activity in dog assessed as degree of inhibition of carbachol or histamine-induced bronchoconstriction at 5 to 10 mg/kg, iv relative to control. The format is functional, Canis lupus familiaris. The settings on record: dose mg/kg 5-10. In outline: as §4
For data set [17], the system named is Canis familiaris. The experiment in a line: Cardiotoxicity in spontaneously respiring dog assessed as time of increase in heart rate at 50 to 100 mg/kg, iv relative to control. Format: toxicity, organism-based, Canis lupus familiaris. On the set-up: dose 50-100 mg/kg, route intravenous. Particulars: in vivo. In outline: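 Anesthetized, spontaneously respiring dogs. Heart rate monitored by lead II EKG, with blood pressure taken from the right femoral artery by pressure transducer and recorded on a polygraph. Drug stocks made fresh in distilled water, diluted in physiological saline and kept on ice. Dosing was iv, id or it as listed. The duration of the heart-rate increase was recorded in h, with more than 4 dogs per dose.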

The subject of data set [18] is Canis familiaris. Put plainly: Bronchodilator activity in dog assessed as time of inhibition of carbachol or histamine-induced bronchoconstriction at 50 to 100 mg/kg, iv relative to control. Format: functional, Canis lupus familiaris. Particulars: dose mg/kg 50-100. In outline: as §3
Data set [19] deals with Canis familiaris. The experiment in a line: Cardiotoxicity in spontaneously respiring dog assessed as degree of increase in heart rate at 50 to 100 mg/kg, iv relative to control. Format: toxicity, organism-based, Canis lupus familiaris. On the set-up: dose 50-100 mg/kg, route intravenous. The settings on record: in vivo. In outline: as §5
In data set [20] the test system is Canis familiaris. The experiment in a line: Bronchodilator activity in dog assessed as degree of inhibition of carbachol or histamine-induced bronchoconstriction at 50 to 100 mg/kg, iv relative to control. Format: functional, Canis lupus familiaris. Particulars: dose mg/kg 50-100. In outline:
as §4

The test system of data set [21] is Canis familiaris. The experiment in a line: Cardiotoxicity in spontaneously respiring dog assessed as time of increase in heart rate at 400 to 800 mg/kg, it relative to control. The format is toxicity, organism-based, Canis lupus familiaris. The arrangement: dose 400-800 mg/kg, route endotracheal. Particulars: in vivo, inhaled_or_intranasal. Put shortly: as §5

Data set [22] has as its system Canis familiaris. The experiment in a line: Bronchodilator activity in dog assessed as time of inhibition of carbachol or histamine-induced bronchoconstriction at 400 to 800 mg/kg, it relative to control. The format is functional, Canis lupus familiaris. The settings on record: dose mg/kg 400-800; route endotracheal. In outline: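 Dog airway model: anesthetized, cannulated via a nonbreathing valve, with airway pressure changes recorded after iv carbachol (2–4 μg/kg) or histamine diphosphate (20–50 μg/kg) challenge, each agonist in different animals. Compounds were given iv, intraduodenally or intratracheally from fresh aqueous stocks diluted in saline. Duration (h) of inhibition of induced bronchoconstriction was followed, and the two agonist datasets were pooled.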

Data set [23] relates to Canis familiaris. The experiment in a line: Cardiotoxicity in spontaneously respiring dog assessed as degree of increase in heart rate at 400 to 800 mg/kg, it relative to control. On the set-up: dose 400-800 mg/kg, route endotracheal. The format is toxicity, organism-based, Canis lupus familiaris. Particulars: in vivo, inhaled_or_intranasal. Put shortly:
as §5

For data set [24], the system named is Canis familiaris. The experiment in a line: Bronchodilator activity in dog assessed as degree of inhibition of carbachol or histamine-induced bronchoconstriction at 400 to 800 mg/kg, it relative to control. Format: functional, Canis lupus familiaris. Particulars: dose mg/kg 400-800; route endotracheal. Put shortly: as §4

In general, inhibition in vivo refers to the drop in the measured response relative to a control, in per cent.

Consider `CC(C)(C)NC[C@H](O)c1ccc(OC(=O)C(C)(C)C)c(O)c1.CS(=O)(=O)O`, for which the Time in the data set with Canis familiaris [1] was less than 0.5 h; with Canis familiaris [2], less than 2 h. The Activity in the data set with Canis familiaris [3] came to 40%. Further, the “inhibition (INH)” value with Canis familiaris [4] was determined as 45%.
In the case of `CC(C)CC(=O)Oc1ccc([C@@H](O)CNC(C)(C)C)cc1O.CS(=O)(=O)O`, the Time is less than 1 h in the data set with Canis familiaris [5] and less than 2 h in the data set on Canis familiaris [6]. In addition, the Activity in the data set with Canis familiaris [7] is given as 40%. In the data set with Canis familiaris [8], the “inhibition (INH)” value turned out to be 45%.
Regarding `CC(C)(C)CC(=O)Oc1ccc([C@@H](O)CNC(C)(C)C)cc1O.CS(=O)(=O)O`, the Time in the data set with Canis familiaris [9] is greater than 3 h. For the same compound, the inhibition in vivo at 5 mg/kg in the data set with Canis familiaris [10] was found to be 45%.
Turning to `CS(=O)(=O)O.Cc1ccc(C(=O)Oc2ccc([C@@H](O)CNC(C)(C)C)cc2O)cc1`, the Time in the data set with Canis familiaris [11] was less than 0.5 h; in the data set on Canis familiaris [12] it was less than 2 h; in the data set on Canis familiaris [13], greater than 3 h. Moreover, the Activity with Canis familiaris [14] was determined as 40 beats/min. In addition, the “inhibition (INH)” value in the data set with Canis familiaris [15] and in the data set with Canis familiaris [16] was 45% each time.
Regarding `CS(=O)(=O)O.Cc1cccc(C(=O)Oc2ccc([C@@H](O)CNC(C)(C)C)cc2O)c1`, the Time in the data set with Canis familiaris [17] was less than 0.5 h; in the data set on Canis familiaris [12] it was less than 2 h; in the data set on Canis familiaris [18], less than 2 h. The Activity in the data set with Canis familiaris [19] was determined as 40 beats/min. Further, the “inhibition (INH)” value with Canis familiaris [15] and with Canis familiaris [20] was greater than 70% throughout.
Consider `COc1ccc(C(=O)Oc2ccc([C@@H](O)CNC(C)(C)C)cc2O)cc1.Cl`, for which the Time in the data set on Canis familiaris [21] was less than 0.5 h; with Canis familiaris [22] it was less than 2 h. In addition, the Activity in the data set with Canis familiaris [23] was determined as 20%. In the data set with Canis familiaris [24], the “inhibition (INH)” value stood at 45%.
